From the RNAGym collection of RNA variant scans (doi:10.1038/s41586-018-0170-7)

B1: tRNA (parent)
chain: GUUCCGUUGGCGUAAUGGUAACGCGUCUCCCUCCUAAGGAGAAGACUGCGGGUUCGAGUCCCGUACGGAACG

Variants of: B1
Experiment: yeast fitness, log relative to wild type (ln ratio); higher = fitter; tRNA-Arg(CCU), competitive growth, 37 C, 1 M NaCl
Procedure, shortened: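 In BY4742 missing the chromosomal gene, a combinatorial tRNA-Arg(CCU) variant library was maintained on a HIS3 centromeric plasmid. Selection ran ~6.5 generations (~26.5 h) in SC-HIS 1M NaCl at 37 °C, following 4 generations in SC-HIS at 30 °C, with three outputs per input and variant counts by 125 bp paired-end Illumina sequencing. Fitness is the natural log of a genotype's generations relative to the wild type's, with generations taken as inverse-variance-weighted, OD-scaled log2 output/input frequency.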

Variant | yeast fitness (ln)
GCUCCAUUGGCGUAAUGGUAACGCGUUUCCCUCCUAAGGAGACGAUUGCGGGUUCGAGUCCCGUACGGAACG [U2C G6A C27U A43C C46U] | -0.0171
AGUCCGUUGGCGUAAUGGUAACGCGUCUCCCUCCUAAGGAGACGACUGCGGGUUCGAGUCCCGUAUGGAUUG [G1A U2G A43C C66U A70U C71U] | -0.333
AGUCCAUUGGCGUAAUGGUAACGCGUUUCCCUCCUAAGGAGACGACUGCGGGUUCGAGUCCCGUACGGAGUG [G1A U2G G6A C27U A43C A70G C71U] | -0.344
GUUCCGUUGGCGUAAUGGUAACGCGUUUCCCUCCUAAGGAGAAGACUGCGGGUUCGAGUCCCGUAUGGAGUG [C27U C66U A70G C71U] | -0.183
GGUCCAUUGGCGUAAUGGUAACGCGUCUCCCUCCUAAGGAGACGACUGCGGGUUCGAGUCCCGUAUGGAACG [U2G G6A A43C C66U] | -0.0762
GGUCCUUUGGCGUAAUGGUAACGCGUCUCCCUCCUAAGGAGACGACUGCGGGUUCGAGUCCCGUAUGGAAUG [U2G G6U A43C C66U C71U] | -0.405
AUUCCAUUGGCGUAAUGGUAACGCGUCUCCCUCCUAAGGAGACGACUGCGGGUUCGAGUCCCGUAUGGAGCG [G1A G6A A43C C66U A70G] | -0.213
AUUCCUUUGGCGUAAUGGUAACGCGUUUCCCUCCUAAGGAGACGAUUGCGGGUUCGAGUCCCGUAUGGAGCG [G1A G6U C27U A43C C46U C66U A70G] | -0.387
GGUCCUUUGGCGUAAUGGUAACGCGUUUCCCUCCUAAGGAGACGAUUGCGGGUUCGAGUCCCGUAUGGGGUG [U2G G6U C27U A43C C46U C66U A69G A70G C71U] | -0.369
GUUCCAUUGGCGUAAUGGUAACGCGUUUCCCUCCUAAGGAGAAGACUGCGGGUUCGAGUCCCGUAUGGAAUG [G6A C27U C66U C71U] | -0.171
ACUCCUUUGGCGUAAUGGUAACGCGUCUCCCUCCUAAGGAGAAGACUGCGGGUUCGAGUCCCGUAUGGGUCG [G1A U2C G6U C66U A69G A70U] | -0.244
ACUCCAUUGGCGUAAUGGUAACGCGUUUCCCUCCUAAGGAGACGACUGCGGGUUCGAGUCCCGUAUGGAGCG [G1A U2C G6A C27U A43C C66U A70G] | -0.3
AGUCCUUUGGCGUAAUGGUAACGCGUUUCCCUCCUAAGGAGAAGAUUGCGGGUUCGAGUCCCGUACGGGUUG [G1A U2G G6U C27U C46U A69G A70U C71U] | -0.43
ACUCCAUUGGCGUAAUGGUAACGCGUUUCCCUCCUAAGGAGAAGAUUGCGGGUUCGAGUCCCGUAUGGAGUG [G1A U2C G6A C27U C46U C66U A70G C71U] | -0.00474
AUUCCUUUGGCGUAAUGGUAACGCGUUUCCCUCCUAAGGAGACGACUGCGGGUUCGAGUCCCGUACGGAGCG [G1A G6U C27U A43C A70G] | -0.439
AGUCCGUUGGCGUAAUGGUAACGCGUCUCCCUCCUAAGGAGACGACUGCGGGUUCGAGUCCCGUAAGGAGCG [G1A U2G A43C C66A A70G] | -0.241
AGUCCUUUGGCGUAAUGGUAACGCGUUUCCCUCCUAAGGAGACGACUGCGGGUUCGAGUCCCGUACGGGAUG [G1A U2G G6U C27U A43C A69G C71U] | -0.479
ACUCCGUUGGCGUAAUGGUAACGCGUCUCCCUCCUAAGGAGACGACUGCGGGUUCGAGUCCCGUAUGGAGCG [G1A U2C A43C C66U A70G] | -0.161
GGUCCGUUGGCGUAAUGGUAACGCGUCUCCCUCCUAAGGAGACGAUUGCGGGUUCGAGUCCCGUAUGGAACG [U2G A43C C46U C66U] | -0.14

Variant | yeast fitness (ln)
AUUCCAUUGGCGUAAUGGUAACGCGUCUCCCUCCUAAGGAGAAGACUGCGGGUUCGAGUCCCGUAUGGGACG [G1A G6A C66U A69G] | -0.346
AUUCCGUUGGCGUAAUGGUAACGCGUCUCCCUCCUAAGGAGAAGAUUGCGGGUUCGAGUCCCGUACGGGAUG [G1A C46U A69G C71U] | -0.00219
AUUCCGUUGGCGUAAUGGUAACGCGUCUCCCUCCUAAGGAGAAGAUUGCGGGUUCGAGUCCCGUAAGGGGCG [G1A C46U C66A A69G A70G] | -0.183
AGUCCGUUGGCGUAAUGGUAACGCGUUUCCCUCCUAAGGAGAAGACUGCGGGUUCGAGUCCCGUACGGAAUG [G1A U2G C27U C71U] | -0.108
ACUCCUUUGGCGUAAUGGUAACGCGUCUCCCUCCUAAGGAGACGAUUGCGGGUUCGAGUCCCGUAAGGAAUG [G1A U2C G6U A43C C46U C66A C71U] | -0.3
ACUCCGUUGGCGUAAUGGUAACGCGUUUCCCUCCUAAGGAGACGACUGCGGGUUCGAGUCCCGUACGGAUCG [G1A U2C C27U A43C A70U] | -0.111
GGUCCAUUGGCGUAAUGGUAACGCGUCUCCCUCCUAAGGAGACGACUGCGGGUUCGAGUCCCGUAUGGAAUG [U2G G6A A43C C66U C71U] | -0.388
AUUCCGUUGGCGUAAUGGUAACGCGUCUCCCUCCUAAGGAGACGAUUGCGGGUUCGAGUCCCGUACGGAUUG [G1A A43C C46U A70U C71U] | -0.116
AUUCCAUUGGCGUAAUGGUAACGCGUCUCCCUCCUAAGGAGACGAUUGCGGGUUCGAGUCCCGUAUGGAACG [G1A G6A A43C C46U C66U] | -0.295
AGUCCGUUGGCGUAAUGGUAACGCGUCUCCCUCCUAAGGAGAAGAUUGCGGGUUCGAGUCCCGUACGGAGUG [G1A U2G C46U A70G C71U] | -0.166
GUUCCGUUGGCGUAAUGGUAACGCGUCUCCCUCCUAAGGAGACGACUGCGGGUUCGAGUCCCGUAAGGGUCG [A43C C66A A69G A70U] | -0.153
GCUCCAUUGGCGUAAUGGUAACGCGUCUCCCUCCUAAGGAGAAGAUUGCGGGUUCGAGUCCCGUACGGAGUG [U2C G6A C46U A70G C71U] | -0.0308
AUUCCUUUGGCGUAAUGGUAACGCGUUUCCCUCCUAAGGAGACGAUUGCGGGUUCGAGUCCCGUACGGGGUG [G1A G6U C27U A43C C46U A69G A70G C71U] | -0.414
GGUCCAUUGGCGUAAUGGUAACGCGUUUCCCUCCUAAGGAGACGACUGCGGGUUCGAGUCCCGUACGGAUUG [U2G G6A C27U A43C A70U C71U] | -0.242
GGUCCUUUGGCGUAAUGGUAACGCGUCUCCCUCCUAAGGAGACGAUUGCGGGUUCGAGUCCCGUACGGAGCG [U2G G6U A43C C46U A70G] | -0.138
GGUCCUUUGGCGUAAUGGUAACGCGUUUCCCUCCUAAGGAGACGACUGCGGGUUCGAGUCCCGUAAGGAGCG [U2G G6U C27U A43C C66A A70G] | -0.214
ACUCCGUUGGCGUAAUGGUAACGCGUCUCCCUCCUAAGGAGACGAUUGCGGGUUCGAGUCCCGUAUGGGGUG [G1A U2C A43C C46U C66U A69G A70G C71U] | -0.417
GUUCCGUUGGCGUAAUGGUAACGCGUCUCCCUCCUAAGGAGACGAUUGCGGGUUCGAGUCCCGUACGGAGCG [A43C C46U A70G] | -0.00498
ACUCCUUUGGCGUAAUGGUAACGCGUUUCCCUCCUAAGGAGAAGACUGCGGGUUCGAGUCCCGUACGGAUCG [G1A U2C G6U C27U A70U] | -0.134
